Measured values as given in ChEMBL document CHEMBL4177719, “Synthesis and evaluation of biaryl derivatives for structural characterization of selective monoamine oxidase B inhibitors toward Parkinson's disease therapy” (Bioorg Med Chem, 2018).
Calls of active or inactive are those of the source. The rule behind the calls is not given here.

Experiments:
[1] = biological target: T1, Amine oxidase [flavin-containing] B (Homo sapiens, UniProt P27338); assay: Inhibition of recombinant human MAO-B using benzylamine as substrate preincubated for 15 mins followed by substrate addition measured after 20 mins by amplex red reagent based spectrophotometric assay
T1 sequence (P27338 whole entry): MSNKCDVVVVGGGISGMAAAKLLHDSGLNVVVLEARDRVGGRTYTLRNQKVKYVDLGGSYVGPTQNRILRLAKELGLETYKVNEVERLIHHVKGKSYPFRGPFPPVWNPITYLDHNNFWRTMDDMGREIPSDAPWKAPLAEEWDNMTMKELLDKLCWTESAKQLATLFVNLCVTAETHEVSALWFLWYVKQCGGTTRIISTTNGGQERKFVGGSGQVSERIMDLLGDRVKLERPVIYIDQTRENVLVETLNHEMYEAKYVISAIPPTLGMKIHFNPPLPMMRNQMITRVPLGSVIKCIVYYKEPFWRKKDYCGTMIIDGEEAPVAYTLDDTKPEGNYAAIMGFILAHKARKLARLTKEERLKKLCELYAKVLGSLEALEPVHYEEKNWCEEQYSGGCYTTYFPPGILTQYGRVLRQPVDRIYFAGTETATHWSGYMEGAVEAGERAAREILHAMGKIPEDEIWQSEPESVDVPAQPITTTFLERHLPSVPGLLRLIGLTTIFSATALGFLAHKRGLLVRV

[2] = biological target: T2, Amine oxidase [flavin-containing] A (Homo sapiens, UniProt P21397); assay: Inhibition of recombinant human MAO-A using p-tyramine as substrate preincubated for 15 mins followed by substrate addition measured after 20 mins by amplex red reagent based spectrophotometric assay
T2 sequence (P21397 whole entry): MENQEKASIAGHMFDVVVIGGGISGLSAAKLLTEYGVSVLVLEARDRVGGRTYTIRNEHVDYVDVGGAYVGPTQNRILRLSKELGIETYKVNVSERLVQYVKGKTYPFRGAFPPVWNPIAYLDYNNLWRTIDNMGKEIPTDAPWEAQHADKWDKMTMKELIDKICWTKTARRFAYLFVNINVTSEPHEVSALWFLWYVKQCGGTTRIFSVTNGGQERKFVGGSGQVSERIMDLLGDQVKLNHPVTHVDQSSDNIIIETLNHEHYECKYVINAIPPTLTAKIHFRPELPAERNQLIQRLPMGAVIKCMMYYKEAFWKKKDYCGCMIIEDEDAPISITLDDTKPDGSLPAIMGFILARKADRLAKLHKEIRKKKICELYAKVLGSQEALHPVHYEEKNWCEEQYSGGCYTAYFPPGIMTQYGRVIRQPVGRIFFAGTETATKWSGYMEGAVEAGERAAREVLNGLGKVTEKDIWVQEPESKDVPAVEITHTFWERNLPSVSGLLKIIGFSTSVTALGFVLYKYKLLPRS
Method in brief: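 Recombinant human MAO-A with compounds at final 10⁻⁵–10 µM, preincubated 15 min at 37 °C in 50 mM sodium phosphate, pH 7.4. Reaction started by adding 200 µM Amplex Red, 2 U/mL horseradish peroxidase and 2 mM p-tyramine. IC50 came from dose-response curves in quadruplicate, as mean ± S.E.M.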

[3] = species on record: Homo sapiens; assay: Selectivity index, ratio of IC50 for recombinant human MAO-A to IC50 for recombinant human MAO-B
[4] = biological target: T1, Amine oxidase [flavin-containing] B; assay: Competitive inhibition of recombinant human MAO-B assessed as Vmax for substrate using varying level of benzylamine substrate preincubated for 15 mins followed by substrate addition measured after 20 mins by Lineweaver-Burk plot analysis
Method in brief: (§1)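 Recombinant human MAO-B with benzylamine at 0.065, 0.125, 0.25, 0.5, 1, 2 and 4 mM, with inhibitor at 0, 0.3, 1 and 3 nM. Amplex Red/HRP H2O2-coupled fluorescence in 50 mM sodium phosphate pH 7.4 at 37 °C. Initial rates taken from progression curves; Lineweaver-Burk double-reciprocal analysis.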

[5] = biological target: T1, Amine oxidase [flavin-containing] B; assay: Competitive inhibition of recombinant human MAO-B using varying level of benzylamine substrate preincubated for 15 mins followed by substrate addition measured after 20 mins by Lineweaver-Burk plot analysis; method in brief: as §1
[6] = system: Mus musculus; assay: Anti-parkinson's activity in MPTP-induced C57Bl/6 mouse model of Parkinson's disease assessed as restoration of MPTP-induced weight loss at 30 mg/kg, po administered for 3 consecutive days; format: functional, organism-based
Method in brief: (§2)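 Male C57Bl/6 mice, 10 weeks old, 23–25 g (n = 5-8 per group). MPTP-HCl 20 mg/kg i.p., given as 4 injections at 2 h intervals. Drug 30 mg/kg/day p.o. for 3 consecutive days spanning MPTP dosing. Vehicle was 12.5% castor oil/ethanol (equal parts) in distilled water. Saline-treated controls.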

[7] = system: Mus musculus; assay: Anti-parkinson's activity in MPTP-induced C57Bl/6 mouse model of Parkinson's disease assessed as restoration of motor ability by measuring ascending ability to reach stable position at 30 mg/kg, po administered for 3 consecutive days measured 6 days after MPTP injection by coathanger method; format: functional, organism-based; method in brief: as §2
[8] = system: Mus musculus; assay: (§3) Anti-parkinson's activity in MPTP-induced C57Bl/6 mouse model of Parkinson's disease assessed as restoration of motor ability at 30 mg/kg, po administered for 3 consecutive days measured 6 days after MPTP injection by vertical grid test; format: functional, organism-based; method in brief: as §2
[9] = system: Mus musculus; assay: Restoration of MPTP-induced tyrosine hydroxylase enzyme activity loss in C57Bl/6 mouse assessed as enzyme activity loss in DAergic neurons of substantia nigra pars compacta at 30 mg/kg, po administered for 3 consecutive days measured 6 days after MPTP injection by DAB staining based microscopic method; format: functional; method in brief: as §2
[10] = system: Mus musculus; assay: as §3, with “MPTP-induced reduction in TH-immunoreactive fiber density in striatum” for “motor ability”, “DAB staining based microscopic method” for “vertical grid test”; format: functional, organism-based; method in brief: as §2

| SMILES | IC50 [1] | IC50 [2] | Ratio IC50 [3] | further results |
| --- | --- | --- | --- | --- |
| NCCc1ccc(OCc2ccc(F)cc2)cc1 | 109 nM | > 100000 nM | > 910 |  |
| NC(=O)c1ccc(OCc2ccc(F)cc2)cc1 | 271 nM | > 100000 nM | > 360 |  |
| NC(=O)c1ccc(OCc2cccc(C(F)(F)F)c2)cc1 | 1110 nM | > 100000 nM | > 90 |  |
| NC(=O)c1ccc(OCc2ccccc2C(F)(F)F)cc1 | 2020 nM | > 100000 nM | > 49 |  |
| NCCc1ccc(-c2ccccc2Cl)cc1 | 8340 nM | > 10000 nM | > 1.2 |  |
| NCc1ccc(OCc2cccc(Cl)c2)cc1 | 257 nM | > 100000 nM | > 380 |  |
| NCCc1ccc(-c2ccc(C(F)(F)F)cc2)cc1 | 41 nM | > 10000 nM | > 240 |  |
| NCc1ccc(OCc2ccccc2)cc1 | 3230 nM | > 100000 nM | > 31 |  |
| COc1cccc(COc2ccc(CCN)cc2)c1 | 305 nM | > 10000 nM | > 33 |  |
| COc1ccc(-c2ccc(CCN)cc2)cc1 | 5760 nM | > 10000 nM | > 1.7 |  |
| COc1ccc(CN[C@@H](C)C(N)=O)cc1 | > 10000 nM | > 10000 nM |  |  |
| NCCc1ccc(OCc2ccccc2F)cc1 | 396 nM | > 10000 nM | > 25 |  |
| NCCc1ccc(OCc2cccc(F)c2)cc1 | 193 nM | > 100000 nM | > 510 |  |
| NCCc1ccc(OCc2cccc(C(F)(F)F)c2)cc1 | 110 nM | > 100000 nM | > 900 |  |
| NC(=O)c1ccc(OCc2ccccc2F)cc1 | 1050 nM | > 100000 nM | > 95 |  |
| CC(=O)N[C@H]1CC(=O)N(c2ccc(OCc3cccc(F)c3)cc2)C1 [SEMBRAGILINE] | 16 nM |  |  |  |
| NC(=O)c1ccc(OCc2cccc(F)c2)cc1 | 1550 nM | > 100000 nM | > 65 |  |
| Nc1ccc(OCc2ccc(F)cc2)cc1 | 3320 nM | > 100000 nM | > 30 |  |
| NCc1ccc(OCc2ccccc2F)cc1 | 1460 nM | > 100000 nM | > 68 |  |
| NCc1ccc(OCc2cccc(C(F)(F)F)c2)cc1 | 387 nM | > 100000 nM | > 250 |  |
| NCCc1ccc(-c2ccccc2F)cc1 | > 10000 nM | > 10000 nM |  |  |
| COc1ccc(COc2ccc(CN)cc2)cc1 | 283 nM | > 100000 nM | > 350 |  |
| NCCc1ccc(OCc2cccc(Cl)c2)cc1 | 62 nM | > 100000 nM | > 1600 |  |

| SMILES | IC50 [1] | IC50 [2] | Ratio IC50 [3] | further results |
| --- | --- | --- | --- | --- |
| NCc1ccc(OCc2ccc(F)cc2)cc1 | 452 nM | > 100000 nM | > 220 |  |
| NCc1ccc(OCc2ccc(C(F)(F)F)cc2)cc1 | 136 nM | > 100000 nM | > 730 |  |
| Nc1ccc(OCc2ccccc2C(F)(F)F)cc1 | > 10000 nM | > 100000 nM |  |  |
| NCCc1ccc(-c2cccc(F)c2)cc1 | > 10000 nM | > 10000 nM |  |  |
| Nc1ccc(OCc2cccc(C(F)(F)F)c2)cc1 | 1510 nM | > 100000 nM | > 66 |  |
| Cl.NCCc1ccc(OCc2ccc(C(F)(F)F)cc2)cc1 | 9 nM | > 100000 nM | > 11000 | Vmax [4]: 5.86 ×10⁷ U/min; Ki [5]: 6.88 nM; Activity [6]: Active; Activity [7]: Active; Activity [8]: Active; Activity [9]: 38%; Activity [10]: Active |
| NCCc1ccc(-c2ccc(Cl)cc2)cc1 | 625 nM | > 10000 nM | > 16 |  |
| NCCc1ccc(OCc2ccccc2Cl)cc1 | 2850 nM | > 10000 nM | > 3.5 |  |
| NCc1ccc(OCc2ccc(Cl)cc2)cc1 | 440 nM | > 30000 nM | > 68 |  |
| NCCc1ccc(-c2ccc(F)cc2)cc1 | 6810 nM | > 10000 nM | > 1.5 |  |
| NC(=O)c1ccc(OCc2ccc(C(F)(F)F)cc2)cc1 | 642 nM | > 100000 nM | > 150 |  |
| NCCc1ccc(OCc2ccccc2C(F)(F)F)cc1 | 1800 nM | > 100000 nM | > 55 |  |
| NCCc1ccc(-c2cccc(Cl)c2)cc1 | 2110 nM | > 10000 nM | > 4.7 |  |
| NCCc1ccc(OCc2ccc(Cl)cc2)cc1 | 59 nM | > 100000 nM | > 1600 |  |
| NCCc1ccc(-c2cccc(C(F)(F)F)c2)cc1 | 1570 nM | > 10000 nM | > 6.4 |  |
| COc1cccc(COc2ccc(CN)cc2)c1 | 175 nM | > 30000 nM | > 170 |  |
| Nc1ccc(OCc2cccc(F)c2)cc1 | 2480 nM | > 100000 nM | > 40 |  |
| NCc1ccc(OCc2cccc(F)c2)cc1 | 926 nM | > 100000 nM | > 100 |  |
| Nc1ccc(OCc2ccc(C(F)(F)F)cc2)cc1 | 402 nM | > 100000 nM | > 240 |  |
| COc1cccc(-c2ccc(CCN)cc2)c1 | 5000 nM | > 10000 nM | > 1.9 |  |
| Nc1ccc(OCc2ccccc2F)cc1 | > 10000 nM | > 30000 nM |  |  |
| NCc1ccc(OCc2ccccc2C(F)(F)F)cc1 | 3150 nM | > 100000 nM | > 32 |  |
